Test results published in ChEMBL document CHEMBL3804761, “Synthesis of a stable and orally bioavailable englerin analogue” (Bioorg Med Chem Lett, 2016).

Tests used:
Format in all cases: functional
U-251 = assay: Growth inhibition of human U251 cells assessed as cell growth at 10 uM incubated for 48 hrs by sulforhodamine B assay relative to control; conditions: U-251, 48 h, read-out: Activity
Summary of the method: (§1)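 NCI 60-cell line standard protocol, one-dose screen: single final concentration 10 µM, 2-day drug exposure, sulforhodamine B (SRB) endpoint; read-out is growth percent relative to untreated control.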

[1] = Growth inhibition of human SF268 cells assessed as cell growth at 10 uM incubated for 48 hrs by sulforhodamine B assay relative to control; conditions: SF-268, 48 h, read-out: Activity
Summary of the method: (§2)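 Run in the standard NCI 60-cell-line screen. Cells were exposed to drug for two days, and the read-out was sulforhodamine B staining. Compound was tested at a single final concentration of 10 µM in every line, and results are reported as growth percent.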

MDA-MB-435 = assay: Growth inhibition of human MDA-MB-435 cells assessed as cell growth at 10 uM incubated for 48 hrs by sulforhodamine B assay relative to control; conditions: MDA-MB-435, 48 h, read-out: Activity; summary of the method: as §2
[2] = Growth inhibition of human MOLT4 cells assessed as cell growth at 10 uM incubated for 48 hrs by sulforhodamine B assay relative to control; conditions: MOLT-4, 48 h, read-out: Activity; summary of the method: as §2
T47D = assay: Growth inhibition of human T47D cells assessed as cell growth at 10 uM incubated for 48 hrs by sulforhodamine B assay relative to control; conditions: read-out: Activity; summary of the method: as §1
[3] = Growth inhibition of human SF539 cells assessed as cell growth at 10 uM incubated for 48 hrs by sulforhodamine B assay relative to control; conditions: SF-539, 48 h, read-out: Activity
Summary of the method: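 Single-dose screen in the NCI 60-cell-line panel at one final concentration of 10 µM. Two-day drug exposure with a sulforhodamine B endpoint. Values are growth percent for each cell line.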

[4] = Growth inhibition of human DU145 cells assessed as cell growth at 10 uM incubated for 48 hrs by sulforhodamine B assay relative to control; conditions: DU-145, 48 h, read-out: Activity; summary of the method: as §2
SR = assay: Growth inhibition of human SR cells assessed as cell growth at 10 uM incubated for 48 hrs by sulforhodamine B assay relative to control; conditions: read-out: Activity; summary of the method: as §2
[5] = Growth inhibition of human UACC62 cells assessed as cell growth at 10 uM incubated for 48 hrs by sulforhodamine B assay relative to control; conditions: UACC-62, 48 h, read-out: Activity; summary of the method: as §1
MDA-MB-231 = assay: Growth inhibition of human MDA-MB-231 cells assessed as cell growth at 10 uM incubated for 48 hrs by sulforhodamine B assay relative to control; conditions: MDA-MB-231, 48 h, read-out: Activity; summary of the method: as §2
NCI-H226 = assay: Growth inhibition of human NCI-H226 cells assessed as cell growth at 10 uM incubated for 48 hrs by sulforhodamine B assay relative to control; conditions: NCI-H226, 48 h, read-out: Activity; summary of the method: as §2

CC(C)[C@@]12C[C@@H](NC(=O)CF)[C@@](C)(O1)[C@@H]1CC[C@@H](C)[C@H]1[C@@H]2OC(=O)/C=C/c1ccccc1
growth at 10 µM (U-251): 106% | growth at 10 µM [1]: 97.7% | growth at 10 µM (MDA-MB-435): 106% | growth at 10 µM [2]: 96.5% | growth at 10 µM (T47D): 78.4% | growth at 10 µM [3]: 87.9% | growth at 10 µM [4]: 115% | growth at 10 µM (SR): 85.5% | growth at 10 µM [5]: 99.6% | growth at 10 µM (MDA-MB-231): 102% | growth at 10 µM (NCI-H226): 84.5%
